Sampled rows, rich in hits. Any-hit rate of the full collection: about 4.6%.
ALR H2O2 inh: inhibitors of human ALR sulfhydryl oxidase, primary screen, biochemical, H2O2 detection, HRP-luminol luminescence, single point. purified ALR, DTT oxidation. inhibition, % (test concentration not listed). 290,000 tested, 3.8% active. AID 485317, 2010;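 active = mean replicate inhibition above about 79%, with every replicate also reaching it, limit read from the data; inconclusive = only one of the two criteria met; inactive = mean below limit and not every replicate reaching it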
Target sequence (P55789 whole entry, looked up): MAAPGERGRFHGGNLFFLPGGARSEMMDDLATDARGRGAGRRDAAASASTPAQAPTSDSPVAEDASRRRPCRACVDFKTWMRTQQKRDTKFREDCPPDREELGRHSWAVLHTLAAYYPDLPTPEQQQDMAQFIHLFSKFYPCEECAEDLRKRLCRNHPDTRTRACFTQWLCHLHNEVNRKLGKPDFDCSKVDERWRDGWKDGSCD
HDAC3 inhib: HDAC3 deacetylase inhibitors, primary screen, biochemical, fluorescence, cell-free homogeneous; recombinant HDAC3, fluorogenic peptide/trypsin coupled; inhibition, % at 8.3 µM; 320,000 tested, 0.15% active; in the data active = inhibition above about 26%, passing the limit was not always enough; inconclusive = no clear call, values can overlap the other calls
PfM18AAP inh: PfM18AAP inhibitors, malaria aminopeptidase, primary screen, biochemical, QFRET, recombinant enzyme | 290,000 tested, 1.2% active | AID 1822, 2009 | H-Glu-NHMec fluorogenic cleavage | inhibition, % at 7.35 µM;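 active = inhibition above the campaign mean inhibition over all tested compounds plus 3 SD, cut at about 28% in these data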;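 note: 0% = plate median of test compound wells and 100% = 2 mM ZnCl2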
Rtt109 HAT inh: inhibitors of C. albicans Rtt109/Vps75 HAT, primary screen, biochemical, ThioGlo CoA-SH fluorescence, plate reader. Histone acetyltransferase RTT109 (Candida albicans (strain SC5314 / ATCC MYA-2876)), …. purified Rtt109/Vps75, 4 h. inhibition, % at 34.9 µM. 330,000 tested, 0.16% active. AID 540336, 2011;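 active = inhibition of at least 50% in every replicate; inconclusive = best replicate reaches 50% inhibition but some replicates fall short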
UCH37 inh: inhibitors of human UCH37 deubiquitinase, primary screen, biochemical, Ub-AMC cleavage, fluorescence; Ubiquitin carboxyl-terminal hydrolase isozyme L5 (Homo sapiens), Q9Y5K5; purified proteasome/UCH37; inhibition, % (concentration not given with the values); 330,000 tested, 0.33% active; AID 588478, 2011;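 active = mean inhibition over replicate wells above about 20%, limit read from the data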;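 note: 0% = compound-free wells with enzyme and 100% = wells lacking proteasome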
Target sequence (Q9Y5K5 whole entry, looked up): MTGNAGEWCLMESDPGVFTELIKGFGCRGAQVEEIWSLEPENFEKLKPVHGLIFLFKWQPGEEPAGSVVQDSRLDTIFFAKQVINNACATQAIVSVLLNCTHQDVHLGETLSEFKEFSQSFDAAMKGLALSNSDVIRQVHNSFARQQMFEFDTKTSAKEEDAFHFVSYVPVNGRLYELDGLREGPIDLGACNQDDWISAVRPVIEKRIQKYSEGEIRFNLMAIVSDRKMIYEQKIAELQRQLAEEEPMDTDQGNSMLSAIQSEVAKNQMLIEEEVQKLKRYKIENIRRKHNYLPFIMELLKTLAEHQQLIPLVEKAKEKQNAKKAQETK
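Test system – human UCH37 enzyme supplied as purified proteasome complex · Incubation – 30 min preincubation with enzyme, 25 min cleavage at room temperature · Detection – AMC fluorescence from Ub-AMC cleavage, excitation 355 nm, emission 460 nm · Benchmarks – no-proteasome wells (full inhibition) and compound-free wells (no inhibition)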
FAS-TE inh: FAS thioesterase domain inhibitors, primary screen, biochemical, fluorescence intensity, uHTS; 360,000 tested, 0.67% active; inhibition, % at 15 µM; AID 602261, 2012; recombinant FAS-TE, OMFH fluorogenic substrate, fluorescence endpoint; Fatty acid synthase (Homo sapiens), P49327;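 active = compounds whose normalised, plate-corrected inhibition of enzyme fluorescence in the single-dose primary screen is 50% or more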;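 note: 0% = DMSO with enzyme and 100% = substrate without enzyme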
Active calls of the source: *.

`CC1CCCCC1NC(=O)c1ccc(S(=O)(=O)NNC(=O)c2ccncc2)cc1` (centres undefined) gave ALR H2O2 inh 98.7*, HDAC3 inhib -2.0, PfM18AAP inh 15.9, Rtt109 HAT inh 2.5, UCH37 inh 3.9 and FAS-TE inh -5.4.
For Cc1ccc(S(=O)(=O)N2CCCCC2)cc1NC(=O)CNCc1ccco1 the results were ALR H2O2 inh -7.6, HDAC3 inhib -1.9, PfM18AAP inh -9.9, Rtt109 HAT inh 0.8, UCH37 inh 5.5 and FAS-TE inh -6.7.
CN(C)c1ccc(NC(=O)CCN2CCN(c3ccccn3)CC2)cc1 was read as ALR H2O2 inh 99.0*, HDAC3 inhib -0.2, PfM18AAP inh -9.7, Rtt109 HAT inh -6.6, UCH37 inh 5.1 and FAS-TE inh -5.6.
`CCN(CC)CCNc1nc(-c2ccc(OC)cc2)c(-c2ccc(OC)cc2)s1` gave ALR H2O2 inh 98.5*, HDAC3 inhib -0.2, PfM18AAP inh 6.2, Rtt109 HAT inh 0.5, UCH37 inh -3.3 and FAS-TE inh -1.6.
COc1ccc(NC(=O)Nc2ccc3nonc3c2)cc1 was read as ALR H2O2 inh -2.0, HDAC3 inhib -5.9, PfM18AAP inh 3.5, UCH37 inh 0.2 and FAS-TE inh 11.3.
COC(=O)C[C@H]1c2cc(F)ccc2S(=O)(=O)N1c1ccc(N(C)C)cc1 was read as ALR H2O2 inh 98.7*, HDAC3 inhib -7.0, Rtt109 HAT inh -11.6, UCH37 inh -0.3 and FAS-TE inh -8.7.
For O=C(CSc1nnc(-c2cccnc2)n1Cc1ccco1)c1ccc2ccccc2c1 the results were ALR H2O2 inh -12.1, HDAC3 inhib -1.0, PfM18AAP inh -15.8, UCH37 inh 0.6 and FAS-TE inh 1.8.
`O=C(Oc1ccc2ccc(=O)oc2c1)c1cccs1` gave ALR H2O2 inh 4.8, HDAC3 inhib 30.4*, PfM18AAP inh -5.1, Rtt109 HAT inh -3.4, UCH37 inh inactive and FAS-TE inh -3.4.
`COc1cc(C(C[N+](=O)[O-])c2c(C)[nH]c3ccccc23)ccc1O` (centres undefined) gave ALR H2O2 inh 98.8*, HDAC3 inhib 12.1, PfM18AAP inh 29.3*, Rtt109 HAT inh 4.9, UCH37 inh 2.3 and FAS-TE inh -5.8.
For COC(=O)c1ccc(O)c(Sc2cc(C(=O)OC)ccc2O)c1 the results were ALR H2O2 inh 87.6*, HDAC3 inhib inconclusive, PfM18AAP inh 10.7, Rtt109 HAT inh -5.7, UCH37 inh 1.3 and FAS-TE inh -4.2.
For CC(=O)ON=Cc1c(C)c(C=O)n2ccccc12 the results were UCH37 inh 6.4.
COC(=O)c1ccccc1NC(=O)CSc1nc(O)cc(=O)n1C1CCCC1 was read as ALR H2O2 inh 97.8*, HDAC3 inhib -4.6, PfM18AAP inh 1.3, Rtt109 HAT inh 10.1, UCH37 inh 8.4 and FAS-TE inh -5.0.
For C=CCOc1ccc(C(c2c(O)nc(SC)[nH]c2=O)c2c(O)nc(SC)[nH]c2=O)cc1 the results were ALR H2O2 inh 90.4*, HDAC3 inhib -1.7, Rtt109 HAT inh 8.5, UCH37 inh 3.9 and FAS-TE inh -3.5.
Cc1ccc([C@@H]2[C@@H]3C(=O)N(C)C(=O)[C@@H]3[C@]3(C)C(=O)N(Cc4ccccn4)CC(=O)N23)o1 was read as ALR H2O2 inh -1.8, HDAC3 inhib -3.3, PfM18AAP inh 1.5, Rtt109 HAT inh -2.7, UCH37 inh 2.6 and FAS-TE inh -11.0.
Screening Cc1cc(NN=Cc2ccncc2)c([N+](=O)[O-])cc1[N+](=O)[O-] returned UCH37 inh 7.8.
For O=C(Nc1ccccc1)C1CC2CCC1C2 (centres undefined) the results were ALR H2O2 inh -2.4, HDAC3 inhib 3.7, PfM18AAP inh 4.5, Rtt109 HAT inh -1.3, UCH37 inh 4.0 and FAS-TE inh -2.8.
For CCn1cc(C=NNC(=O)Cc2ccc([N+](=O)[O-])cc2)c(C)n1 the results were UCH37 inh 5.7.
Cn1c(=O)[nH]c(=O)c2c1nc(Br)n2CCCSc1nc2ccccc2o1 was read as ALR H2O2 inh 98.3*, HDAC3 inhib -0.4, PfM18AAP inh -3.3, Rtt109 HAT inh -14.0, UCH37 inh 1.7 and FAS-TE inh 8.0.
For S=c1[nH]nc(COc2ccccc2)n1N=Cc1ccccc1Cl the results were UCH37 inh 6.3.
For Cc1ccc(C(=O)c2coc3ccc(O)c(Cl)c23)cc1 the results were ALR H2O2 inh 97.5*, HDAC3 inhib 0.6, PfM18AAP inh 5.7, Rtt109 HAT inh 8.9, UCH37 inh 3.1 and FAS-TE inh -3.3.
Screening C=CC[C@H](CC(=O)N(CCO)Cc1ccccc1)C(=O)N[C@@H](COC(=O)[C@H](CC=C)CC(=O)OC(C)(C)C)Cc1c[nH]c2ccccc12 returned ALR H2O2 inh -19.9, HDAC3 inhib 2.2, Rtt109 HAT inh 0.0, UCH37 inh -0.4 and FAS-TE inh 22.8.
`Cc1cc(C)nc(N=C(NC(=O)C(C)(C)C)Nc2ccc(F)cc2)n1` gave UCH37 inh 2.5.
`CC(=NOCC(=O)Nc1ccccc1C(=O)O)c1cccs1` gave UCH37 inh 4.1.
CCCCC(CCC(=O)O)(C(=O)OCC)c1csc(Nc2ccc(C)cc2)n1 (centres undefined) was read as ALR H2O2 inh 98.8*, HDAC3 inhib -3.0, PfM18AAP inh 0.7, Rtt109 HAT inh -11.1, UCH37 inh 2.8 and FAS-TE inh 0.3.
Screening CCOC(=O)c1c(N=Cc2cc([N+](=O)[O-])ccc2O)sc(C)c1C returned UCH37 inh 0.1.
For CCOC(=O)c1ccc(C=NO)[n+](Cc2ccccc2)c1 the results were UCH37 inh 10.3.
Cc1cc(C(=O)NN=Cc2ccc(C)s2)n[nH]1 was read as UCH37 inh 7.4.
For CC(C(=O)N(C)C1CCS(=O)(=O)C1)N1C(=O)/C(=C/c2ccco2)SC1=S (centres undefined) the results were ALR H2O2 inh -66.6, HDAC3 inhib 2.8, PfM18AAP inh 31.1*, Rtt109 HAT inh 18.8, UCH37 inh 7.7 and FAS-TE inh -3.2.
For CSc1nc(SCC(=O)NC(c2ccccc2)c2ccccc2)c2c3c(sc2n1)CN(C)CC3 the results were ALR H2O2 inh 92.7*, HDAC3 inhib -0.3, PfM18AAP inh -3.6, Rtt109 HAT inh -10.2, UCH37 inh -8.0 and FAS-TE inh -2.1.
For CC(=O)C1=C(O)C(=O)N(c2ccc(Br)cn2)C1c1ccc(Br)cc1 (centres undefined) the results were ALR H2O2 inh 97.1*, HDAC3 inhib 6.3, PfM18AAP inh 1.7, Rtt109 HAT inh 1.5, UCH37 inh -8.4 and FAS-TE inh 10.7.
Nc1nc(N)nc(-c2cc(C(F)(F)F)ccc2Cl)n1 was read as HDAC3 inhib 27.8*, Rtt109 HAT inh -12.3, UCH37 inh 1.2 and FAS-TE inh -7.7.
